Source: ChEMBL document CHEMBL2440065, “Identification of a novel benzoxazolone derivative as a selective, orally active 18 kDa translocator protein (TSPO) ligand” (J Med Chem, 2013)
Calls of active or inactive are those of the source.

What was measured:
Rattus norvegicus [1] = organism: Rattus norvegicus; experiment: Binding affinity to rat GABAA receptor agonist binding site at 10 uM by radioligand binding assay
In short: (§1)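 Off-target radioligand binding panel: compound tested in duplicate at a single concentration of 10 μM in each assay. Activity is reported as percent inhibition of radioligand binding.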

[2] = biological target: Phosphodiesterase 4 (Homo sapiens) (UniProt P27815+Q08499+Q07343+Q08493); experiment: Inhibition of human phosphodiesterase PDE4 at 10 uM; type: protein assay
[3] = biological target: Somatostatin receptor type 2 (Homo sapiens) (UniProt P30874); experiment: Binding affinity to human somatostatin sst2 receptor at 10 uM by radioligand binding assay
In short: (§2)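 Radioligand binding profiling panel across receptors and transporters linked to CNS, cardiovascular and pulmonary adverse events. Each target was tested once at 10 μM, run in duplicate.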

[4] = biological target: Substance-P receptor (Homo sapiens) (UniProt P25103); experiment: Binding affinity to human tachykinin NK1 receptor at 10 uM by radioligand binding assay; in short: as §2
[5] = biological target: Adenosine receptor A1 (Homo sapiens) (UniProt P30542); experiment: Binding affinity to human adenosine A1 receptor at 10 uM by radioligand binding assay; in short: as §2
[6] = biological target: Neuropeptide Y receptor type 1 (Homo sapiens) (UniProt P25929); experiment: Binding affinity to human Neuropeptide Y receptor Y1 at 10 uM by radioligand binding assay; in short: as §2
[7] = biological target: Sigma non-opioid intracellular receptor 1 (Homo sapiens) (UniProt Q99720); experiment: Binding affinity to human sigma1 receptor at 10 uM by radioligand binding assay; in short: as §2
Rattus norvegicus [8] = experiment: Anxiolytic-like activity in Sprague-Dawley rat vogel conflict model assessed as increase in number of shocks at 1 mg/kg, po after 1 hr; type: functional, organism-based; set-up: dose 1 mg/kg
[9] = biological target: Sodium-dependent dopamine transporter (Homo sapiens) (UniProt Q01959); experiment: Binding affinity to human dopamine transporter at 10 uM by radioligand binding assay; in short: as §2
[10] = biological target: 5-hydroxytryptamine receptor 6 (Homo sapiens) (UniProt P50406); experiment: Binding affinity to human serotonin 5HT6 receptor at 10 uM by radioligand binding assay; in short: as §2
Rattus norvegicus [11] = organism: Rattus norvegicus; experiment: Binding affinity to rat N-methyl D-aspartate receptor phencyclidine binding site at 10 uM by radioligand binding assay; in short: as §1
[12] = biological target: Glucocorticoid receptor (Homo sapiens) (UniProt P04150); experiment: Binding affinity to human glucocorticoid receptor at 10 uM by radioligand binding assay; in short: as §2
[13] = biological target: Histamine H3 receptor (Homo sapiens) (UniProt Q9Y5N1); experiment: Binding affinity to human histamine H3 receptor at 10 uM by radioligand binding assay; in short: as §2
[14] = biological target: 5-hydroxytryptamine receptor 4 (Cavia porcellus) (UniProt O70528); experiment: Binding affinity to guinea pig serotonin 5HT4 receptor at 10 uM by radioligand binding assay; in short: as §2
[15] = biological target: Sodium-dependent noradrenaline transporter (Homo sapiens) (UniProt P23975); experiment: Binding affinity to human norepinephrine transporter at 10 uM by radioligand binding assay; in short: as §2
[16] = biological target: D(1A) dopamine receptor (Homo sapiens) (UniProt P21728); experiment: Binding affinity to human dopamine D1 receptor at 10 uM by radioligand binding assay; in short: as §2
[17] = biological target: Bombesin receptor subtype-3 (Homo sapiens) (UniProt P32247); experiment: Binding affinity to human bombesin BB3 receptor at 10 uM by radioligand binding assay; in short: as §2
[18] = biological target: Beta-2 adrenergic receptor (Homo sapiens) (UniProt P07550); experiment: Binding affinity to human adrenergic beta2 receptor at 10 uM by radioligand binding assay; in short: as §2
[19] = biological target: Mu-type opioid receptor (Homo sapiens) (UniProt P35372); experiment: Binding affinity to human mu opiate receptor at 10 uM by radioligand binding assay; in short: as §2
[20] = biological target: Alpha-2A adrenergic receptor (Homo sapiens) (UniProt P08913); experiment: Binding affinity to human adrenergic alpha2A receptor at 10 uM by radioligand binding assay; in short: as §2
[21] = biological target: Muscarinic acetylcholine receptor M3 (Homo sapiens) (UniProt P20309); experiment: Binding affinity to human muscarinic M3 receptor at 10 uM by radioligand binding assay; in short: as §2
[22] = biological target: Vasopressin V1b receptor (Homo sapiens) (UniProt P47901); experiment: Binding affinity to human vasopressin V1B receptor at 10 uM by radioligand binding assay; in short: as §2
Rattus norvegicus [23] = organism: Rattus norvegicus; experiment: Binding affinity to rat kainate receptor at 10 uM by radioligand binding assay; in short: as §1
Mesocricetus auratus = organism: Mesocricetus auratus; experiment: Binding affinity to syrian hamster ATP-sensitive potassium channel at 10 uM by radioligand binding assay; in short: as §1
Rattus norvegicus [24] = organism: Rattus norvegicus; experiment: Displacement of [3H]flumazenil from Sprague-Dawley rat cerebral cortex CBR at 10 uM after 1 hr by liquid scintillation counting analysis; type: tissue-based
[25] = biological target: 5-hydroxytryptamine receptor 2A (Rattus norvegicus) (UniProt P14842); experiment: Binding affinity to rat non-selective serotonin 5HT2 receptor at 10 uM by radioligand binding assay; in short: as §2
Rattus norvegicus [26] = organism: Rattus norvegicus; experiment: Binding affinity to rat non-selective GABAB receptor at 10 uM by radioligand binding assay; in short: as §1
Homo sapiens = organism: Homo sapiens; experiment: Binding affinity to human nicotinic acetylcholine receptor at 10 uM by radioligand binding assay; in short: as §1
[27] = biological target: 5-hydroxytryptamine receptor 3A (Homo sapiens) (UniProt P46098); experiment: Binding affinity to human serotonin 5HT3 receptor at 10 uM by radioligand binding assay; in short: as §2
[28] = biological target: Vasopressin V1a receptor (Homo sapiens) (UniProt P37288); experiment: Binding affinity to human vasopressin V1A receptor at 10 uM by radioligand binding assay; in short: as §2
[29] = biological target: Type-2 angiotensin II receptor (Homo sapiens) (UniProt P50052); experiment: Binding affinity to human angiotensin AT2 receptor at 10 uM by radioligand binding assay; in short: as §2
[30] = biological target: Adenosine receptor A2a (Homo sapiens) (UniProt P29274); experiment: Binding affinity to human adenosine A2A receptor at 10 uM by radioligand binding assay; in short: as §2
Rattus norvegicus [31] = organism: Rattus norvegicus; experiment: Binding affinity to rat strychnine-sensitive glycine receptor at 10 uM by radioligand binding assay; in short: as §1
[32] = biological target: Muscarinic acetylcholine receptor M2 (Homo sapiens) (UniProt P08172); experiment: Binding affinity to human muscarinic M2 receptor at 10 uM by radioligand binding assay; in short: as §2
[33] = biological target: Cholecystokinin receptor type A (Homo sapiens) (UniProt P32238); experiment: Binding affinity to human CCK1 receptor at 10 uM by radioligand binding assay; in short: as §2
[34] = biological target: Galanin receptor type 1 (Homo sapiens) (UniProt P47211); experiment: Binding affinity to human GAL1 receptor at 10 uM by radioligand binding assay; in short: as §2
[35] = biological target: Neuropeptide Y receptor type 2 (Homo sapiens) (UniProt P49146); experiment: Binding affinity to human Neuropeptide Y receptor Y2 at 10 uM by radioligand binding assay; in short: as §2
[36] = biological target: Type-1 angiotensin II receptor (Homo sapiens) (UniProt P30556); experiment: Binding affinity to human angiotensin AT1 receptor at 10 uM by radioligand binding assay; in short: as §2
Rattus norvegicus [37] = organism: Rattus norvegicus; experiment: Binding affinity to rat GABAA receptor TBOB binding site at 10 uM by radioligand binding assay; in short: as §1
[38] = biological target: Nociceptin receptor (Homo sapiens) (UniProt P41146); experiment: Binding affinity to human ORL1 receptor at 10 uM by radioligand binding assay; in short: as §2
Rattus norvegicus [39] = organism: Rattus norvegicus; experiment: Binding affinity to rat N-type calcium channel at 10 uM by radioligand binding assay; in short: as §1
[40] = biological target: Corticotropin-releasing factor receptor 1 (Homo sapiens) (UniProt P34998); experiment: Binding affinity to human CRF1 receptor at 10 uM by radioligand binding assay; in short: as §2
[41] = biological target: Cannabinoid receptor 1 (Homo sapiens) (UniProt P21554); experiment: Binding affinity to human CB1 receptor at 10 uM by radioligand binding assay; in short: as §2
[42] = biological target: Melanocortin receptor 4 (Homo sapiens) (UniProt P32245); experiment: Binding affinity to human melanocortin MC4 receptor at 10 uM by radioligand binding assay; in short: as §2
[43] = biological target: Beta-1 adrenergic receptor (Homo sapiens) (UniProt P08588); experiment: Binding affinity to human adrenergic beta1 receptor at 10 uM by radioligand binding assay; in short: as §2
[44] = biological target: Gastrin/cholecystokinin type B receptor (Homo sapiens) (UniProt P32239); experiment: Binding affinity to human CCK2 receptor at 10 uM by radioligand binding assay; in short: as §2
[45] = biological target: Estrogen receptor beta (Homo sapiens) (UniProt Q92731); experiment: Binding affinity to human ERbeta at 10 uM by radioligand binding assay; in short: as §2
Rattus norvegicus [46] = organism: Rattus norvegicus; experiment: Binding affinity to rat L-type calcium channel dihydropyridine binding site at 10 uM by radioligand binding assay; in short: as §1
Mus musculus [47] = experiment: Neurotoxicity in ddY mouse assessed as motor impairment at 300 mg/kg, po after 1 hr by horizontal rotarod test; type: toxicity, organism-based; set-up: dose 300 mg/kg, route oral; settings: in vivo
[48] = Ratio of drug level in brain to blood in rat at 10 mg/kg, po; type: ADME, organism-based; set-up: dose 10 mg/kg, route oral
In short: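 Rats dosed orally at 10 mg/kg (HCl salt); brain and blood drug concentrations measured and expressed as brain/blood ratio.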

[49] = Solubility of the compound at pH 6.8; type: physicochemical; settings: buffer
In short: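 Solubility measured in pH 6.8 buffer containing bile acids; compound tested as free base and as HCl salt.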

Mus musculus [50] = experiment: Neurotoxicity in ddY mouse assessed as motor impairment at 3 to 30 mg/kg, po after 1 hr by horizontal rotarod test; type: toxicity, organism-based; set-up: dose 3-30 mg/kg, route oral; settings: in vivo
Rattus norvegicus [51] = experiment: Neurotoxicity in Wistar rat assessed as memory impairment at 1 to 30 mg/kg, po after 1 hr by passive avoidance test; type: toxicity, organism-based; set-up: dose 1-30 mg/kg, route oral; settings: in vivo
Mus musculus [52] = experiment: Neurotoxicity in ddY mouse assessed as reduction in locomotor activity at 3 to 30 mg/kg, po after 1 hr; type: toxicity, organism-based; set-up: dose 3-30 mg/kg, route oral; settings: in vivo
Mus musculus [53] = experiment: Neurotoxicity in ddY mouse assessed as elongation of hexobarbital-induced sleep at 0.3 to 3 mg/kg, po after 1 hr; type: toxicity, organism-based; set-up: dose 0.3-3 mg/kg, route oral; settings: in vivo

Chain of Muscarinic acetylcholine receptor M3 (Homo sapiens) (P20309 whole entry, looked up): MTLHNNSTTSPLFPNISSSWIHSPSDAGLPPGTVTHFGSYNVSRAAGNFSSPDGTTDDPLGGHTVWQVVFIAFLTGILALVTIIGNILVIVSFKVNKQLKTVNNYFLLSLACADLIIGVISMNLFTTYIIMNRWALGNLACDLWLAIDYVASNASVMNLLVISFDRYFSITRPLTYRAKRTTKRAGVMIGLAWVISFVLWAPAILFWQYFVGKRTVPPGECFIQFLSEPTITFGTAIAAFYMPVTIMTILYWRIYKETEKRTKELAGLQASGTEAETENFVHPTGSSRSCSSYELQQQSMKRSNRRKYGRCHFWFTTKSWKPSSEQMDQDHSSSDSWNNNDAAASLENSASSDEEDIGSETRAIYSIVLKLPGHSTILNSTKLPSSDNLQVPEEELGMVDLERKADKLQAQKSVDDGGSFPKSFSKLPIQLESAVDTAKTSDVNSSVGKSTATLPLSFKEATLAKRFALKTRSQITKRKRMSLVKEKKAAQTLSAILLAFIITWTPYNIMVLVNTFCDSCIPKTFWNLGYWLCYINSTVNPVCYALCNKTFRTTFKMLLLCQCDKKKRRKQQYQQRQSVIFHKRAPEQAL
Chain of Adenosine receptor A1 (Homo sapiens) (P30542 whole entry): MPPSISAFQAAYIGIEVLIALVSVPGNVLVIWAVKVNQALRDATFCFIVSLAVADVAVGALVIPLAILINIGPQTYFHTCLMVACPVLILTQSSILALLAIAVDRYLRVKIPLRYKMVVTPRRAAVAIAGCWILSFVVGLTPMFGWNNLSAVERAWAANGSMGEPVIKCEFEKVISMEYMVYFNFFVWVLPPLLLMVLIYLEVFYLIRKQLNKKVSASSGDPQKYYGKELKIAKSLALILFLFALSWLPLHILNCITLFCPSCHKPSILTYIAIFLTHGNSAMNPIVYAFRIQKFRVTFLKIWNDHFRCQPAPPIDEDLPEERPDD
Chain of Type-2 angiotensin II receptor (Homo sapiens) (P50052 whole entry): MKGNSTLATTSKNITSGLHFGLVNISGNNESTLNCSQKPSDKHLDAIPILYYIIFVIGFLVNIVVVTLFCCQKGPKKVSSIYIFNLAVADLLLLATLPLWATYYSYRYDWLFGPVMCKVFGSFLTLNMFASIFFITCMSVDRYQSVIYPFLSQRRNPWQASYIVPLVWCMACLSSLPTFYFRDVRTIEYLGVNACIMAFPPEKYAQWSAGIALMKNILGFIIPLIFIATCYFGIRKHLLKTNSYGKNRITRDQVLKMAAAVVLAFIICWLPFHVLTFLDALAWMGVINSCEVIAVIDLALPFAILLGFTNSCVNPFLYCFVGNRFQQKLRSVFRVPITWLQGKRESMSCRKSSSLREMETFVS
Chain of 5-hydroxytryptamine receptor 4 (Cavia porcellus) (O70528 whole entry): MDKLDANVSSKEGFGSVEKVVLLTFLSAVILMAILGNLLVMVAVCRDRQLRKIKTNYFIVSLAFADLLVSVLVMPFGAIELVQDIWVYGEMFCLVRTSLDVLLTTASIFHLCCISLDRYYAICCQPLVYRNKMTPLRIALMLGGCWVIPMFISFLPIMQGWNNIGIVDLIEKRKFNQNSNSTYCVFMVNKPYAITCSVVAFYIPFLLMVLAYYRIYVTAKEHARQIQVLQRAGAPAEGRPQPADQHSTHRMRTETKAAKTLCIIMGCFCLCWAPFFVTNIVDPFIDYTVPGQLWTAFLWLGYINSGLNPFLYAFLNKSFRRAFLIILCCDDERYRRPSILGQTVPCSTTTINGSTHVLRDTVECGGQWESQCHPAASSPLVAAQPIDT
Chain of 5-hydroxytryptamine receptor 6 (Homo sapiens) (P50406 whole entry): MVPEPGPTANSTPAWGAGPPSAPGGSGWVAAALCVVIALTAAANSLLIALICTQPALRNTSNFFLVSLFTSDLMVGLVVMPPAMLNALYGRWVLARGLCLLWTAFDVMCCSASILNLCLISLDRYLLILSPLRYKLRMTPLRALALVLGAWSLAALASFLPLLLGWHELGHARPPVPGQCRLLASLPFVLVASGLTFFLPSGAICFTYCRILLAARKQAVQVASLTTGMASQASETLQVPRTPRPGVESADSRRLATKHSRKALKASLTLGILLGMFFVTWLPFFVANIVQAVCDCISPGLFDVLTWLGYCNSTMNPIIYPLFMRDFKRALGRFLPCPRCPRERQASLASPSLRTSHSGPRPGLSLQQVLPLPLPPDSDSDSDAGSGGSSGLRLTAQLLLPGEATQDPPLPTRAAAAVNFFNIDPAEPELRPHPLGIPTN
Chain of Vasopressin V1b receptor (Homo sapiens) (P47901 whole entry): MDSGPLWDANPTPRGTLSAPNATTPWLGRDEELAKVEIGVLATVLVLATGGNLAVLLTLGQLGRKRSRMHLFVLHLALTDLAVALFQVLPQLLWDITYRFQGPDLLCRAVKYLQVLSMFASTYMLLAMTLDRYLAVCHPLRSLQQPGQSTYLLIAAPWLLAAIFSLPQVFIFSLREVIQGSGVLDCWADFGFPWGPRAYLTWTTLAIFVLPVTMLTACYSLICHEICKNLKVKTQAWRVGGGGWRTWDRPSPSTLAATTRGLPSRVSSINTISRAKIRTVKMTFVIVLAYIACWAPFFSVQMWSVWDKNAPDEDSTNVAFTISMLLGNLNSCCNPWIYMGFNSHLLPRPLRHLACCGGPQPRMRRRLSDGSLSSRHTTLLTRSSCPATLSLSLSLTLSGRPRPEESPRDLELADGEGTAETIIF
Chain of Sodium-dependent noradrenaline transporter (Homo sapiens) (P23975 whole entry): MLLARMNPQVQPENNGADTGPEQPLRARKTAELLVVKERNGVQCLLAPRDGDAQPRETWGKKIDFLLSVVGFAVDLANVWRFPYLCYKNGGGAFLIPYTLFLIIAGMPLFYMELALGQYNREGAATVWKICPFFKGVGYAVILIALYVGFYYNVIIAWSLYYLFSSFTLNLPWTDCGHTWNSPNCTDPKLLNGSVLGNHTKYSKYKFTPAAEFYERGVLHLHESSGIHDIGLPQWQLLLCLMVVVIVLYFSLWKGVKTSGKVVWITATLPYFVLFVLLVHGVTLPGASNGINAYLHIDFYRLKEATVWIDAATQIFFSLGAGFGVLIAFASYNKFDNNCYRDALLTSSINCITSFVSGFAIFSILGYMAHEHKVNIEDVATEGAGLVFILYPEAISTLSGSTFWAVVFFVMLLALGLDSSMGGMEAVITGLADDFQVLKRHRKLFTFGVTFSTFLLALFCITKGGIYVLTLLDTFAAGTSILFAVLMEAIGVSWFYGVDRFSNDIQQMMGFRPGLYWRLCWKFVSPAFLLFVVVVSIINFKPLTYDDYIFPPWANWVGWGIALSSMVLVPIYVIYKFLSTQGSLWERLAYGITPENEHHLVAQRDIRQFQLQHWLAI
Chain of Melanocortin receptor 4 (Homo sapiens) (P32245 whole entry): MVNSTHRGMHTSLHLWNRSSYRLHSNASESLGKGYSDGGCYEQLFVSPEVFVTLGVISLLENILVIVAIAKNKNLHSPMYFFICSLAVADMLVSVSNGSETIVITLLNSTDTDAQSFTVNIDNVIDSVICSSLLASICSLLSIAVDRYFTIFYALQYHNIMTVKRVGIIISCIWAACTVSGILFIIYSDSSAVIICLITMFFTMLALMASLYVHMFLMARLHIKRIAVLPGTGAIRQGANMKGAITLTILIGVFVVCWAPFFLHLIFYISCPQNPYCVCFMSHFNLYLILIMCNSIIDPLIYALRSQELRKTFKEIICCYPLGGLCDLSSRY
Chain of Neuropeptide Y receptor type 1 (Homo sapiens) (P25929 whole entry): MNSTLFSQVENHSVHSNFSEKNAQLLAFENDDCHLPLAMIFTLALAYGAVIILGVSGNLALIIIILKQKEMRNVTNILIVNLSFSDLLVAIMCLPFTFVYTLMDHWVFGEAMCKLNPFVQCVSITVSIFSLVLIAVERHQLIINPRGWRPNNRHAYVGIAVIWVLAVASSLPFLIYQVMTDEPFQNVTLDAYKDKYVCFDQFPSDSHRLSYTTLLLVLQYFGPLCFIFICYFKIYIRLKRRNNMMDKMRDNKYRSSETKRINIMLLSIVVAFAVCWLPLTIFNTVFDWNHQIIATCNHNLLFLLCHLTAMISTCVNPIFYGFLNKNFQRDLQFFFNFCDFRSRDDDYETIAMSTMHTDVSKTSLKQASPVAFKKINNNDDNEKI
Chain of Muscarinic acetylcholine receptor M2 (Homo sapiens) (P08172 whole entry): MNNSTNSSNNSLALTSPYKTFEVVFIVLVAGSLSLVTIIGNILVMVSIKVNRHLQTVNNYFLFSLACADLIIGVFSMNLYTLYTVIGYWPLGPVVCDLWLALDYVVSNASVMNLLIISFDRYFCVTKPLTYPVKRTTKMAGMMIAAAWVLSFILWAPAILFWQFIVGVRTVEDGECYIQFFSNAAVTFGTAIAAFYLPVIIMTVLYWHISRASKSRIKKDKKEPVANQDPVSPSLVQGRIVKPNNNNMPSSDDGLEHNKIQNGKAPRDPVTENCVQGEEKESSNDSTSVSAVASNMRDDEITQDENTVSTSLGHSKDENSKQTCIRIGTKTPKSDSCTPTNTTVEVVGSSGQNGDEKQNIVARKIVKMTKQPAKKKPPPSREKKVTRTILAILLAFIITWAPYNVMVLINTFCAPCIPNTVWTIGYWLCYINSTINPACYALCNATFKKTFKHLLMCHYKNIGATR
Chain of Somatostatin receptor type 2 (Homo sapiens) (P30874 whole entry): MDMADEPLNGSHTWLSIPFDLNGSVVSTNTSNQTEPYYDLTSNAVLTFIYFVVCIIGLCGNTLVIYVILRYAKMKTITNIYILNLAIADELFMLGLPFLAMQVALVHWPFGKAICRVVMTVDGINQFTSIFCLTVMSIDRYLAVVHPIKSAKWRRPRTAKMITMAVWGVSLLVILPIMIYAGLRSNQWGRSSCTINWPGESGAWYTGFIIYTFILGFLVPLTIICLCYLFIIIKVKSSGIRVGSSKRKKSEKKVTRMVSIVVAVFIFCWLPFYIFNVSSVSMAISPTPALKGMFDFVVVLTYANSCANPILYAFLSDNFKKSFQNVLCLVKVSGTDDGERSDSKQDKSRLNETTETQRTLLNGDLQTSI
Chain of Sigma non-opioid intracellular receptor 1 (Homo sapiens) (Q99720 whole entry): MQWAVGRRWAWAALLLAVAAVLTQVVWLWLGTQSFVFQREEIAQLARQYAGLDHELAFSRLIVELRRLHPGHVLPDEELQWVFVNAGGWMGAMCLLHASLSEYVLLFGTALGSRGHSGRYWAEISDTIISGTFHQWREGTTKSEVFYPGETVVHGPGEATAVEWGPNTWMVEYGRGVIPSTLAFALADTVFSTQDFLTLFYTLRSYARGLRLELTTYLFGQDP

CN(C(=O)Cn1c(=O)oc2ccc(-c3cccnc3)cc21)c1ccc(C(F)(F)F)cc1
inactive: inhibition (Rattus norvegicus [1]) | inhibition [2] | inhibition [3] | inhibition [4] | inhibition [5] | inhibition [6] | inhibition [7] | inhibition [9] | inhibition [10] | inhibition (Rattus norvegicus [11]) | inhibition [12] | inhibition [13] | inhibition [14] | inhibition [15] | inhibition [16] | inhibition [17] | inhibition [18] | inhibition [19] | inhibition [20] | inhibition [21] | inhibition [22] | inhibition (Rattus norvegicus [23]) | inhibition (Mesocricetus auratus) | inhibition [25] | inhibition (Rattus norvegicus [26]) | inhibition (Homo sapiens) | inhibition [27] | inhibition [28] | inhibition [29] | inhibition [30] | inhibition (Rattus norvegicus [31]) | inhibition [32] | inhibition [33] | inhibition [34] | inhibition [35] | inhibition [36] | inhibition (Rattus norvegicus [37]) | inhibition [38] | inhibition (Rattus norvegicus [39]) | inhibition [40] | inhibition [41] | inhibition [42] | inhibition [43] | inhibition [44] | inhibition [45] | inhibition (Rattus norvegicus [46])
active: Activity (Rattus norvegicus [8])
0%: inhibition (Rattus norvegicus [24])

CN(C(=O)Cn1c(=O)oc2ccc(-c3ccc(OC(F)(F)F)cc3)cc21)c1cccnc1.Cl
23 µg/mL: solubility [49]
1.3: Kp [48]
Toxic: Activity (Mus musculus [47])

CN1C(=O)CN=C(c2ccccc2)c2cc(Cl)ccc21 [DIAZEPAM]
Toxic: Activity (Mus musculus [50]) | Activity (Rattus norvegicus [51]) | Activity (Mus musculus [52]) | Activity (Mus musculus [53])
